# From PubChem BioAssay
# Rows were chosen to be rich in hits. Some 1.4% of all compounds tested hit in one or more screens of this group.
# Mot1-301 SUMO: inhibitors of SUMOylation pathway: yeast Mot1-301 growth rescue | S. cerevisiae Mot1-301 growth rescue, ATP luminescence, 38.5C; percent above DMSO median, 100 means doubled | growth rescue, % at 18.8 µM | actives 1% (n = 320,000);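 active means every valid replicate shows activation above 250% relative to neutral control wells; inactive means the rest, any valid replicate at or below 250%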;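 further: OY570 slx delta 5 strain wells were the positive control but not used for scaling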
# GASC-1 inh: human JMJD2C demethylase inhibition; Q9H3R0; GST-JMJD2C(1-420) H3K9me3 demethylation, DELFIA europium; inhibition, % at 2.35 µM; actives 0.069% (n = 330,000); AID 2099;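 active means more than half of a compound's replicate wells show inhibition beyond 50%, single wells judged on their own value; inconclusive means some, but no more than half, of replicates pass 50% inhibition; inactive means no replicate passes 50% inhibition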;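 further: signal counts dimethyl H3K9 product captured on neutravidin plate; 0% = median of DMSO wells and 100% = 0.3 times that DMSO median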
# Target sequence (Q9H3R0 1-420 limits assumed): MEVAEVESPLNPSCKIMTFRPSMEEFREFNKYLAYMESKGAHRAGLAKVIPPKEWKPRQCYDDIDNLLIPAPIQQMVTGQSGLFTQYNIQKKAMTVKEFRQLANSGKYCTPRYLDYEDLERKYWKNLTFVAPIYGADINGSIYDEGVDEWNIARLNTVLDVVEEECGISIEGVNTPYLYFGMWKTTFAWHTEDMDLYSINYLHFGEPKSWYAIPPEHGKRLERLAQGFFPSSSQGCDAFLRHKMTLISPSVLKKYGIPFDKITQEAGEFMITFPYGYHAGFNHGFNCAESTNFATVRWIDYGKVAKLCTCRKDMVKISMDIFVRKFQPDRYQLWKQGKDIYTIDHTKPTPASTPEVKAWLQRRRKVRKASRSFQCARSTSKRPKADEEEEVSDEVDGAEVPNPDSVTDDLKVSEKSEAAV
# HIF act: HIF pathway transcriptional activation; U2OS HRE-luciferase reporter, luminescence; normalized: DMSO 0%, desferrioxamine 100%; activation, % at 7.5 µM (by protocol); actives 0.32% (n = 300,000);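 active means mean activation of at least 10% of the iron chelator positive control signal, with at least half of replicates also reaching 10%; inconclusive means mean and replicate majority disagree about reaching 10%; inactive means mean and most replicates under 10%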
# T cell HTS: modulates CD8 T cell binding to vesicles; response (vesicle binding), % at 7 µM; 2C CD8+ T cell-vesicle binding, flow cytometry; stronger effect = lower value; AID 2052; actives 0.068% (n = 330,000);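 active means response, share of CD8 T cells binding vesicles, and their 90th percentile fluorescence all below set limits, cut at about 80% in these data, passing the limit was not always enough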;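 further: values below 100% mean blocked vesicle binding to the CD8+ T cells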
#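 Test system: purified 2C TCR transgenic mouse naive CD8+ T cells. Probe or stimulus: QL9-peptide-loaded Drosophila micro-vesicles bearing Ld, ICAM-1 and B7-1. Incubation: binding step 1.5 h, 37 °C, antibody labelling 20 min, ice. Measured by: flow cytometry of vesicle-bound cells.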
# Yeast Mot1 SUMO: yeast SUMO pathway inhibition in dose response. S. cerevisiae Mot1-301 galactose growth, ATP luminescence, 24 h; -100 = growth of slx-deleted rescue strain. 2,300 tested, under 10 active. shares compounds with Mot1-301 SUMO. AID 493004. growth activity, percent, % at 42 µM;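 active means Signal drops as the depositor expects, and the fitted half-maximal dose is no more than ten times the top valid tested dose; inconclusive means Poor fit, or a flat curve whose signal drops by 30% to 70%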;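 further: more negative values mean stronger growth rescue toward the control strain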
# Starred values were filed as active, the others as inactive; i = inactive; ? = inconclusive; / = not tested or not shown; + = active, no number.
SMILES,Mot1-301 SUMO,GASC-1 inh,HIF act,T cell HTS,Yeast Mot1 SUMO
Cn1cnnc1-c1cccc(NS(=O)(=O)c2ccc(N3CCCC3=O)cc2)c1,+,1,0,683,1
Cc1nn(C)cc1S(=O)(=O)Nc1ncccn1,598*,0,0,240,0
Cc1cc2oc(=O)cc(CN3CCCCC3C)c2cc1C (centres undefined),8,-2,-1,468,/
COc1ccc(C)cc1NC(=O)CSc1nnc(-c2cc(C)[nH]n2)n1N,3,7,0,194,/
Fc1cccc(Cl)c1CSc1nnc(CN2CCOCC2)n1-c1ccccc1,551*,-2,0,280,0
CCOC(=O)c1ccc(NC(=O)C2CCN(C(=O)c3ccc(OC)c(OC)c3)CC2)cc1,/,7,0,193,/
CCN(CC)CCNc1ncnc2c1[nH]c1ccc(OC)cc12,+,7,-1,164,1
Cc1ccc(S(=O)(=O)NC(C)C(=O)OCC(=O)N(C)c2ccccc2)cc1 (centres undefined),10,/,/,407,/
Cc1nc(SCC(=O)O)n[nH]1,+,-1,0,300,0
COc1ccc(NC(=O)CSc2ccc3nnc(CCNC(=O)c4ccccc4)n3n2)cc1OC,-3,13,0,243,/
O=C(OCCCN=C1NS(=O)(=O)c2ccccc21)c1cccs1,579*,-1,-1,321,0
Cc1noc(C)c1S(=O)(=O)N(C)C[C@H]1Oc2ccc(NC(=O)CCC(F)(F)F)cc2C(=O)N([C@H](C)CO)C[C@@H]1C,13,5,/,162,/
CCOC(=O)CNC(=O)c1cccnc1,+,-8,0,197,0
COCCn1c(N)c(N(Cc2ccccc2)C(=O)CN2C(=O)NC(C)(c3ccccc3)C2=O)c(=O)[nH]c1=O (centres undefined),531*,3,0,334,0
Cn1c(-c2ccc3c(c2)OCO3)cnc1NC(=O)CCC(=O)NCCc1ccccc1,676*,-1,0,503,-1
O=[N+]([O-])c1c(NCCCO)cc(Sc2nc3ccccc3s2)c2nonc12,782*,-2,0,208,-2
O=C(Nc1ccc(F)cc1)c1cccnn1,397*,4,2,198,-1
CSc1ccccc1NC(=O)CN(Cc1ccc(Cl)cc1)S(C)(=O)=O,-29,-5,-1,229,/
C/C(=C\C(=O)c1ccc(F)cc1)NCc1ccc2c(c1)OCO2,5,3,0,518,/
O=C1OC(Cc2ccccn2)C(O)=C1C1=NCCCN1 (centres undefined),375*,1,/,186,0
Clc1ccccc1Cc1noc(CN2CCCCC2CCc2ccccn2)n1 (centres undefined),-13,14,0,454,/
COc1ccc2c(c1)[C@@H]1[C@H](CO2)[C@H](c2ccccc2)[C@]2(C)C(=O)Nc3ccc(C)cc3C(=O)N12,3,-4,/,506,/
CCn1cnc2sc(-c3ccccc3)cc2c1=O,412*,13,2,320,-1
Nc1nc(Nc2ccccc2)nc(NC2CCCCC2)c1[N+](=O)[O-],-1,-1,1,345,/
Cc1noc(C)c1COC(=O)C1CCN(S(=O)(=O)c2ccc(F)cc2)CC1,-2,-4,/,379,/
SMILES,Mot1-301 SUMO,GASC-1 inh,HIF act,T cell HTS,Yeast Mot1 SUMO
CSc1ccc(CCNC(=O)C2CCCN(S(=O)(=O)N3CCOCC3)C2)cc1 (centres undefined),564*,-28,0,350,0
Cc1c(C(=O)NC2CCOC2)oc2c(F)cccc12 (centres undefined),10,14,4,330,/
O=C(CCNS(=O)(=O)c1cccc2nsnc12)NCCC1=CCCCC1,712*,0,0,392,0
COc1ccc(N=Nc2ccc(CO)cc2)cc1,3,-12,0,408,/
O=c1oc2cc(S(=O)(=O)NCCCO)ccc2c2ccc(S(=O)(=O)NCCCO)cc12,461*,-6,0,89,0
COc1ccc2c(c1)[C@H]1[C@H](CO2)[C@H](c2ccccc2)[C@]2(C)C(=O)Nc3ccc(F)cc3C(=O)N12,904*,/,/,493,-1
CCCCN(C)C(=O)c1cc2c(Cl)nc3ccccc3c2s1,433*,-10,-22,279,0
COc1ccc(Cn2nnnc2CN2CCN(c3ccc(OC)cc3)CC2)cc1,885*,-11,0,498,1
O=C(COC(=O)c1ccccc1SCC(=O)N1CCCC1)NC1CCCCC1,792*,9,0,185,0
CCOC(=O)c1c(C)oc2c1cc(O)c1ccccc12,89,0,3,499,/
COc1ccc(C(C(=O)NC2CCCCC2)N(C(=O)CCl)c2ccc(OC)cc2)cc1 (centres undefined),2,7,0,195,/
O=C1CN(C(=O)COC(=O)COc2ccc3c(c2)CCC3)c2ccccc2N1,586*,-2,-1,592,0
CCCSc1nc(=O)n2cccc(C)c2n1,626*,0,0,537,1
N#CCCN(C(=O)COC(=O)c1ccc(S(=O)(=O)Nc2ccccc2)cc1)c1ccccc1,+,2,0,104,0
O=C(O)c1ccc(CNC(=O)c2ccccc2NC(=O)c2ccc([N+](=O)[O-])cc2)cc1,713*,95,0,110,0
NC(=O)c1cc[n+](CC(=O)NC(=O)Nc2ccccc2)cc1,-6,1,/,130,/
O=C1CC2(CCN(C(=O)c3ccc(F)cc3)CC2)Oc2ccccc21,0,20,-7,508,/
Cc1ccc2nc(SCC(=O)N(CC(C)C)c3c(N)n(Cc4ccccc4)c(=O)[nH]c3=O)[nH]c2c1,8,1,1,287,/
COC(=O)[C@@]12CCCCN1[C@H](c1ccc(-c3ccc(C(C)=O)cc3)cc1)[C@@H]1C(=O)N(C)C(=O)[C@@H]12,737*,-11,0,209,1
Cc1cc(-c2ccc(Cl)cc2Cl)c(C#N)c(=O)[nH]1,418*,2,1,185,1
COc1ccc(S(=O)(=O)NCCc2cn3nc(C)c(C)nc3n2)cc1C,-5,0,0,268,/
O=C(O)c1ccccc1/C=N/NC(=O)C1CCCC1,-4,-4,0,392,/
CN(CC(=O)NC(c1ccccc1)c1ccccc1)Cc1nc2ccccc2c(=O)[nH]1,-4,-8,0,178,/
Cc1ccc(-n2c(SCC(=O)N(C)C3CCS(=O)(=O)C3)nc3ccccc3c2=O)cc1 (centres undefined),499*,13,0,327,0
Cc1ccc(C(=O)N/C(=C/c2ccccc2)C(=O)NCC2CCCO2)cc1 (centres undefined),399*,1,-1,358,0
C/C=C/C(=O)Nc1cccc(C2=NOC3(C2)C[C@H](C(N)=O)N(C(=O)c2ccccc2C(=O)c2ccccc2)C3)c1 (some centres undefined),/,-1,-1,/,/
COC(=O)c1ccc(/C=N/NC(=O)C(=O)NCC2CCCO2)cc1 (centres undefined),731*,-4,-1,312,1
Cc1sc2ncnc(Nc3ccccc3)c2c1C,371*,1,2,79,0
